Laboratory results reported in ChEMBL document CHEMBL1221207, “Expanding the promiscuity of a natural-product glycosyltransferase by directed evolution” (Nat Chem Biol, 2007).
Numbering of substitutions follows the chain as printed.

Tests used:
[1] = tested on: T1, Oleandomycin glycosyltransferase (Streptomyces antibioticus), Q53685 [P67T,S132F,A242V]; test: Activity of Streptomyces antibioticus OleD P67T/S132F/A242V mutant assessed as conversion rate of compound to produce glucoside 3 using NDP sugar UDP-glucose after 3 hrs by HPLC
T1 sequence (whole entry): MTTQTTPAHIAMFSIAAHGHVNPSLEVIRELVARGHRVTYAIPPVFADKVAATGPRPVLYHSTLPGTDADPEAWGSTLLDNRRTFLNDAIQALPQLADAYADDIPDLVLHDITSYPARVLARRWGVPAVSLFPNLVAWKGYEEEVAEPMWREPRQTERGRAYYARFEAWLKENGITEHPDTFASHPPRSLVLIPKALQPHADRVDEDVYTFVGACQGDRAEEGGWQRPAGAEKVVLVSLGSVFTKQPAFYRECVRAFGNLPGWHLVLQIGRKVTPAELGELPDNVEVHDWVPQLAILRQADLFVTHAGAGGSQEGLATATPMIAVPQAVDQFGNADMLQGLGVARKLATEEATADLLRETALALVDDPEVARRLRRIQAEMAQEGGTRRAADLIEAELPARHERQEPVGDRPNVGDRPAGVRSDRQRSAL
In short: (§1)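 End-point donor-specificity assay with purified OleD enzyme. Percentage conversion was read after 3 h. Quenched reactions were run by reverse-phase C18 HPLC with a 10–90% CH3CN gradient in 0.1% formic acid/H2O over 20 min at 1 ml min–1, with detection at 254 nm. Products were identified by LC-MS, by comparison to standards where available, and by fluorescence.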

[2] = tested on: T2, Oleandomycin glycosyltransferase (Streptomyces antibioticus), Q53685 [P67T]; test: Activity of Streptomyces antibioticus OleD P67T mutant assessed as conversion rate of compound to produce glucoside 3 using NDP sugar donor UDP-glucose after 3 hrs by HPLC; in short: as §1
T2 sequence (whole entry): T1 sequence (whole entry) with F132S, V242A

[3] = tested on: T1, Oleandomycin glycosyltransferase (Streptomyces antibioticus), Q53685 [P67T,S132F,A242V]; test: Activity of Streptomyces antibioticus OleD P67T/S132F/A242V mutant assessed as conversion rate of compound to produce glucoside 3 using NDP sugar UDP-6-azido-glucose after 3 hrs by HPLC; in short: as §1
[4] = tested on: T1, Oleandomycin glycosyltransferase (Streptomyces antibioticus), Q53685 [P67T,S132F,A242V]; test: Activity of Streptomyces antibioticus OleD P67T/S132F/A242V mutant assessed as conversion rate of compound to produce glucoside 3 using NDP sugar donor UDP-4-deoxy-glucose after 3 hrs by HPLC; in short: as §1
[5] = target: T3, Oleandomycin glycosyltransferase (Streptomyces antibioticus) (UniProt Q53685); test: Activity of Streptomyces antibioticus wild-type OleD assessed as conversion rate of compound to produce glucoside 3 using NDP sugar UDP-glucose after 3 hrs by HPLC; in short: as §1
T3 sequence (whole entry): T1 sequence (whole entry) with T67P, F132S, V242A

[6] = tested on: T4, Oleandomycin glycosyltransferase (Streptomyces antibioticus), Q53685 [A242V]; test: Activity of Streptomyces antibioticus OleD A242V mutant assessed as conversion rate of compound to produce glucoside 3 using NDP sugar donor UDP-xylose after 3 hrs by HPLC; in short: as §1
T4 sequence (whole entry): T1 sequence (whole entry) with T67P, F132S

[7] = tested on: T4, Oleandomycin glycosyltransferase (Streptomyces antibioticus), Q53685 [A242V]; test: Activity of Streptomyces antibioticus OleD A242V mutant assessed as conversion rate of compound to produce glucoside 3 using NDP sugar donor UDP-6-azido-glucose after 3 hrs by HPLC; in short: as §1
[8] = tested on: T1, Oleandomycin glycosyltransferase (Streptomyces antibioticus), Q53685 [P67T,S132F,A242V]; test: Activity of Streptomyces antibioticus OleD P67T/S132F/A242V mutant assessed as conversion rate of compound to produce glucoside 3 using NDP sugar donor-UDP-3-deoxy-glucose after 3 hrs by HPLC; in short: as §1
[9] = tested on: T2, Oleandomycin glycosyltransferase (Streptomyces antibioticus), Q53685 [P67T]; test: Activity of Streptomyces antibioticus OleD P67T mutant assessed as conversion rate of compound to produce glucoside 3 using NDP sugar donor UDP-xylose after 3 hrs by HPLC; in short: as §1
[10] = tested on: T1, Oleandomycin glycosyltransferase (Streptomyces antibioticus), Q53685 [P67T,S132F,A242V]; test: Activity of Streptomyces antibioticus OleD P67T/S132F/A242V mutant assessed as conversion rate of compound to produce glucoside 3 using NDP sugar donor UDP-3-amino-glucose after 3 hrs by HPLC; in short: as §1
[11] = tested on: T1, Oleandomycin glycosyltransferase (Streptomyces antibioticus), Q53685 [P67T,S132F,A242V]; test: Activity of Streptomyces antibioticus OleD P67T/S132F/A242V mutant assessed as conversion rate of compound to produce glucoside 3 using NDP sugar UDP-xylose after 3 hrs by HPLC; in short: as §1
[12] = target: T3, Oleandomycin glycosyltransferase (Streptomyces antibioticus); test: Activity of Streptomyces antibioticus wild-type OleD assessed as conversion rate of compound to produce glucoside 3 using NDP sugar UDP-6-deoxy-glucose after 3 hrs by HPLC; in short: as §1
[13] = tested on: T1, Oleandomycin glycosyltransferase (Streptomyces antibioticus), Q53685 [P67T,S132F,A242V]; test: Activity of Streptomyces antibioticus OleD P67T/S132F/A242V mutant assessed as as rate of glucoside formation measured as nanomoles of product formed per minute per mg of enzyme

Cc1cc(=O)oc2cc(O)ccc12
Activity [1]: 96.4% | Activity [2]: 51% | Activity [3]: 41% | Activity [4]: 22% | Activity [5]: 13.9% | Activity [6]: 2% | Activity [7]: 2% | Activity [8]: 8% | Activity [9]: 2% | Activity [10]: 4% | Activity [11]: 31% | Activity [12]: 6% | Activity [13]: 84 nmol/min
